From ChEMBL document CHEMBL4368914, “Tricyclic Indazoles-A Novel Class of Selective Estrogen Receptor Degrader Antagonists” (J Med Chem, 2019)

Columns and labels:
[1] = Fraction unbound in Alderley Park Han Wistar rat plasma by equilibrium dialysis; type: ADME, cell-free
How it was run: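 Equilibrium dialysis from DMSO stock in 10% plasma, either Alderley Park Han Wistar rat plasma or human plasma.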

[2] = Intrinsic clearance in rat hepatocytes assessed per million cells; type: ADME, cell-based, Hepatocyte; conditions: read-out: CLH
How it was run: (§1)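 Rate of metabolism (µl/min/10⁶ cells) measured from DMSO stock in isolated hepatocytes diluted to 1x10⁶ cells/mL.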

[3] = Intrinsic clearance in human hepatocytes assessed per million cells; type: ADME, cell-based, Hepatocyte; conditions: read-out: CLH; how it was run: as §1
[4] = Efflux ratio of apparent permeability in MDCK cells at 10 uM; type: ADME, cell-based, Canis lupus familiaris; conditions: dog
How it was run: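 Compound at 10 μM incubated on cultured Caco-2 or MDCK cells. Permeability was measured apical-to-basolateral and basolateral-to-apical, and efflux ratio was taken as (B to A)/(A to B).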

[5] = Fraction unbound in mouse plasma by equilibrium dialysis; type: ADME, cell-free
[6] = Clearance in rat at 0.5 mg/kg, iv or 1 mg/kg, po; type: ADME, organism-based; conditions: in vivo
How it was run: (§2)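 Single IV dose of 0.5 mg/kg and oral dose of 1 mg/kg in rat and dog. Both routes were formulated in 5% DMSO:95% hydroxypropyl β-cyclodextrin (30% w/v), at 1 mL/kg IV and 4 mL/kg PO.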

[7] = Clearance in dog at 0.5 mg/kg, iv or 1 mg/kg, po; type: ADME, organism-based, Canis lupus familiaris; conditions: in vivo; how it was run: as §2
[8] = Volume of distribution at steady state in dog at 0.5 mg/kg, iv or 1 mg/kg, po; type: ADME, organism-based, Canis lupus familiaris; conditions: in vivo, read-out: Vdss; how it was run: as §2
[9] = Half life in rat at 0.5 mg/kg, iv or 1 mg/kg, po; type: ADME, organism-based; conditions: in vivo; how it was run: as §2
[10] = Oral bioavailability in rat at 1 mg/kg; type: ADME, organism-based; conditions: in vivo; how it was run: as §2
[11] = Oral bioavailability in dog at 1 mg/kg; type: ADME, organism-based, Canis lupus familiaris; conditions: in vivo; how it was run: as §2
[12] = AUC in rat at 1 mg/kg, po; type: ADME, organism-based; conditions: in vivo, read-out: AUC; how it was run: as §2
[13] = AUC in dog at 1 mg/kg, po; type: ADME, organism-based, Canis lupus familiaris; conditions: in vivo; how it was run: as §2
Estrogen receptor [14] = molecular target: T1, Estrogen receptor (Homo sapiens, UniProt P03372); test: Induction of ERalpha degradation in human MCF7 cells assessed as reduction in ERalpha protein expression after 5 hrs in absence of […] tamoxifen by formaldehyde-staining based assay; type: cell-based
T1 sequence (P03372 whole entry): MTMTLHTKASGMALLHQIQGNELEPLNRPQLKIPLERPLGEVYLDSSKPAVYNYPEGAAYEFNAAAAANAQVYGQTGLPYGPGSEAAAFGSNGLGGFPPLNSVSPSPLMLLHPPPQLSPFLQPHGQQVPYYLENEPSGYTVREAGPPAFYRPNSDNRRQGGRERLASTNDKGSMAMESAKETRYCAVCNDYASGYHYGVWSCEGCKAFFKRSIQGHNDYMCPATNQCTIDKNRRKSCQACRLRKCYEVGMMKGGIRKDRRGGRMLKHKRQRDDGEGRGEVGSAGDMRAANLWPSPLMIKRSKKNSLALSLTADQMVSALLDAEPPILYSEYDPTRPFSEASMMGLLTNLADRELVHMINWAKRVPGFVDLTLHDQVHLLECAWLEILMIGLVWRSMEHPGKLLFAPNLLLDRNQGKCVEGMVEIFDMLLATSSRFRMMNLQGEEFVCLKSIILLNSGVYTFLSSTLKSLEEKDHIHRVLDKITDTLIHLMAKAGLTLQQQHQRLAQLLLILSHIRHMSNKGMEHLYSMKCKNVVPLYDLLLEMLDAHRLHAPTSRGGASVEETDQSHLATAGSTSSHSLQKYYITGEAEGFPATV

Estrogen receptor [15] = molecular target: T1, Estrogen receptor; test: Agonist activity at ERalpha in human MCF7 cells assessed as effect on PR protein expression after 5 hrs by formaldehyde-staining based assay; type: cell-based
[16] = molecular target: T2, Estrogen receptor (Homo sapiens) (UniProt P03372); test: Induction of ERalpha degradation in human MCF7 cells after 24 hrs by Western blot analysis; type: cell-based
T2 sequence (whole entry): T1 sequence (P03372 whole entry)
How it was run: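 MCF-7 cells in phenol red-free RPMI1640 with 5% charcoal-stripped FCS and 2 mmol/L glutamine (37 °C, 5% CO₂) exposed to a range of concentrations for 24 h. Total protein extracted and immunoblotted with anti-ER (SP1) and GAPDH antibodies diluted in 5% milk-PBS-Tween. Detection by enhanced chemiluminescent HRP substrate and imager.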

[17] = molecular target: T2, Estrogen receptor (Homo sapiens); test: Antagonist activity at ERalpha in human MCF7 cells assessed as inhibition of estradiol-driven cell growth measured after overnight incubation by SYTOX green-based assay
How it was run: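 MCF-7 cells grown at 37 °C, 5% CO₂, humidified, in phenol red-free RPMI1640 with 5% charcoal-stripped FCS and 2 mmol/L glutamine. Compounds held as 10 mmol/L DMSO stocks under nitrogen. Proliferation read in the presence of 0.1 nM estradiol.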

Estrogen receptor [18] = molecular target: T1, Estrogen receptor; test: Antagonist activity at ERalpha in human MCF7 cells assessed as inhibition of estradiol-driven PR response by microplate cytometry; type: cell-based
Mus musculus = test: In vivo antagonist activity at ERalpha in tumor of human MCF7 cells xenografted in SCID CB17 mouse assessed as reduction in normalized PR levels at 50 mg/kg, po administered once daily for 3 days measured after 24 hrs post last dose by Western blot analysis relative to control; type: functional; design: scale not given: the % may be the effect or the level left
How it was run: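 Male SCID mice carried a 0.5 mg/21 day s.c. estrogen pellet, with 5x10^6 MCF-7 cells implanted s.c. in the hind flank 24 h later. Groups of 5 were randomised at 0.5–0.8 cm³ and gavaged once daily for 3 d in PEG400/Captisol/water vehicle at 10 ml/kg. Tumours were taken 24 h post-dose, and PR was read by Western blot normalized to vinculin.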

[19] = Glutathione reactivity in human liver microsomes assessed as GSH trapping ratio of compound to clozapine; type: ADME, Microsome
How it was run: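 Glutathione trapping in human liver microsomes, expressed as a ratio to clozapine.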

Cytochrome P450 3A4 = Cytochrome P450 3A4 (Homo sapiens, UniProt P08684); test: Inhibition of CYP3A4 in human liver microsomes; type: ADME
How it was run: (§3)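 High-throughput human liver microsome assay across a panel of five CYP isoforms, giving IC50.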

[20] = molecular target: Voltage-gated inwardly rectifying potassium channel KCNH2 (Homo sapiens, UniProt Q12809); test: Inhibition of human ERG by plate based planar patch clamp assay
Cytochrome P450 2D6 = Cytochrome P450 2D6 (Homo sapiens, UniProt P10635); test: Inhibition of CYP2D6 in human liver microsomes; type: ADME; how it was run: as §3
[21] = Stability in pH 7.4 deuterated buffer by 1H NMR spectroscopy; type: physicochemical
How it was run: (§4)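 Compound diluted from a 25 mM DMSO-d6 stock to a final 1 mM in each deuterated buffer. Followed by ¹H NMR (500 MHz, water suppression, 64 scans) and LC-MS at 0, 24, 72 and 192 h (8 days).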

[22] = Stability in pH 1 deuterated buffer assessed as compound remaining after 8 days by 1H NMR spectroscopy; type: physicochemical; conditions: pH 4 deuterated buffer, in the assay text read “pH 4” for “pH 1”, read-out: Stability; how it was run: as §4
[23] = Intrinsic clearance in dog hepatocytes assessed per million cells; type: ADME, cell-based, Canis lupus familiaris, Hepatocyte; conditions: read-out: CLH; how it was run: as §1
MCF7 = test: Antitumor activity against human MCF7 cells xenografted in SCID CB17 mouse assessed as tumor growth inhibition at 20 mg/kg, po administered once daily and measured on day 20 of dosing relative to control; conditions: read-out: TGI

Chain of Cytochrome P450 3A4 (P08684 whole entry, canonical isoform): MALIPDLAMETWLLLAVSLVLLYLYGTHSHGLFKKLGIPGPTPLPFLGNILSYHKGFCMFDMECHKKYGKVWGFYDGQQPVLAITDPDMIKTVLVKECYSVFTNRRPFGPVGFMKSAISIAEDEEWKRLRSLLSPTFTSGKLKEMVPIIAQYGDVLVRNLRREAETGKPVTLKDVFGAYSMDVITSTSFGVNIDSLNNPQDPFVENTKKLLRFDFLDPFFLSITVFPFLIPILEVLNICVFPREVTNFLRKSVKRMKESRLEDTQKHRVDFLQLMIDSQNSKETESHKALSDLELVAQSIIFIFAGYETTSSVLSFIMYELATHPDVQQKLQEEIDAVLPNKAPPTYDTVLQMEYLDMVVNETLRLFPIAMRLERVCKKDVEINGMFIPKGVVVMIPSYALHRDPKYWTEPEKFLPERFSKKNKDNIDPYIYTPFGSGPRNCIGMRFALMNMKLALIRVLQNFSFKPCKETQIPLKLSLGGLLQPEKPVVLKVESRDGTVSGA
Chain of Voltage-gated inwardly rectifying potassium channel KCNH2 (Q12809 whole entry): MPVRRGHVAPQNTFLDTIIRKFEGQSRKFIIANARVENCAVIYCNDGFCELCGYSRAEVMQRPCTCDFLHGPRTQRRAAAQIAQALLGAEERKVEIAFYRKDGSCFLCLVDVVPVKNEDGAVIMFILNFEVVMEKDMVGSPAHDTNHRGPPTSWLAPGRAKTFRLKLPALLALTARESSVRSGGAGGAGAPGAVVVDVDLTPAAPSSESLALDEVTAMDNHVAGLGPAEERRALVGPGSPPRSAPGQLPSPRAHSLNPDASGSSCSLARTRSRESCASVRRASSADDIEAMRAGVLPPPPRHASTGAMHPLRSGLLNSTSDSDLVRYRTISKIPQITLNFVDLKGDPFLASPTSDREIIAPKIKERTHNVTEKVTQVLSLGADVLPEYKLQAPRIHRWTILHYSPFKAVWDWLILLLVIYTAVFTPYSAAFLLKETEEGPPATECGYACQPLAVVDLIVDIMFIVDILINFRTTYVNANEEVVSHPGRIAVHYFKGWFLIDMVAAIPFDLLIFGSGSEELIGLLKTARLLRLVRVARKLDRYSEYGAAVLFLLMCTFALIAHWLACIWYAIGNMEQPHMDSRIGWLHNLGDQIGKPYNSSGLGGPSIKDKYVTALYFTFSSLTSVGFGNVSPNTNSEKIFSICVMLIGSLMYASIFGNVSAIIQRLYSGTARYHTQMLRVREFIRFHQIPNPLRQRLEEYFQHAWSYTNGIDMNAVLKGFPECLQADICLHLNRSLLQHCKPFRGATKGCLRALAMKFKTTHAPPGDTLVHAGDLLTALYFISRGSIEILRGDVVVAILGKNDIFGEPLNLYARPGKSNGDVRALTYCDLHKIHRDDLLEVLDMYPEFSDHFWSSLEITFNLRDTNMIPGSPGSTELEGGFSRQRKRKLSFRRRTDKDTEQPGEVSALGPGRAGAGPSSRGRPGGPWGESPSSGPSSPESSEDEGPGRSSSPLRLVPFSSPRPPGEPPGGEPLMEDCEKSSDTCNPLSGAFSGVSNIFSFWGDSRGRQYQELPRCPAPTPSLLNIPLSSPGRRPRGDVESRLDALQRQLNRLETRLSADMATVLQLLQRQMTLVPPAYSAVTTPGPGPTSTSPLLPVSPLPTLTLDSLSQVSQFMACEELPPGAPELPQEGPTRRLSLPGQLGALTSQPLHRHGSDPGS
Chain of Cytochrome P450 2D6 (P10635 whole entry): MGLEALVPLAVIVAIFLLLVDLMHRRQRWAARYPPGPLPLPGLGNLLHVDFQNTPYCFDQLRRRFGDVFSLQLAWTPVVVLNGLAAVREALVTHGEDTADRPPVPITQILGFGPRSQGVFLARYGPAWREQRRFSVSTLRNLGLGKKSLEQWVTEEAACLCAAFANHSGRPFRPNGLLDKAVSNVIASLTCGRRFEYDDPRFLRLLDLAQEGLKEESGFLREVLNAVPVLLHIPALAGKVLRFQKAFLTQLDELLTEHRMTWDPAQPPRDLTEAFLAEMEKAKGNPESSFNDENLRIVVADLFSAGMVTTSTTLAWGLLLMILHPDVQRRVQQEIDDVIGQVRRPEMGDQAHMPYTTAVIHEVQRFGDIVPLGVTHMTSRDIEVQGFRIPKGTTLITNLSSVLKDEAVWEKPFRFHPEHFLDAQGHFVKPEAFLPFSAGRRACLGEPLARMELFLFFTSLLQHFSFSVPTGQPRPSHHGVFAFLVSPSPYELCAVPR

In the case of `C[C@@H]1Cc2c(ccc3[nH]ncc23)[C@@H](c2c(F)cc(/C=C/C(=O)O)cc2F)N1CC(C)(C)F`, the fraction unbound [1] is reported as 0.0083, the hepatocyte CLint [2] is reported as 26 µL/min/1e6 cells and the hepatocyte CLint [3] is reported as 17 µL/min/1e6 cells. For the same compound, the efflux ratio at 10 µM [4] was 0.6, the fraction unbound [5] was 0.0095 and the clearance [6] was 23 mL/min/kg. It also gave a clearance [7] of 5.9 mL/min/kg, a Vd [8] of 0.58 L/kg and a half-life [9] of 1.2 h. It also gave a bioavailability [10] of 31%, a bioavailability [11] of 45% and an AUC [12] of 0.83 µM·h. The AUC [13] was 3.2 µM·h, the IC50 (Estrogen receptor [14]) was 0.000251 µM and the IC50 (Estrogen receptor [15]) was > 3.16 µM. The Activity [16] was “Dose-dependent effect”, the Activity [17] was “Dose-dependent effect” and the IC50 (Estrogen receptor [18]) was 0.001 µM. The Activity (Mus musculus) was 93%, the Ratio [19] was < 0.04 and the IC50 (Cytochrome P450 3A4) was 13 µM. The IC50 [20] was > 100 µM, the IC50 (Cytochrome P450 2D6) was > 30 µM and the Stability [21] was “Stable”. It also gave a remaining at 192 h [22] of 58%, a hepatocyte CLint [23] of 17 µL/min/1e6 cells and an inhibition in vivo at 20 mg/kg (MCF7) of 80%.
